# Data from ChEMBL document CHEMBL1141603, “2-aryloxy-4-alkylaminopyridines: discovery of novel corticotropin-releasing factor 1 antagonists” (J Med Chem, 2008).
# Active and inactive are the calls of the source. No cut-off for these calls is given here.
# Tests used:
# [1] = target: T1, Corticotropin-releasing factor receptor 1 (Rattus norvegicus, UniProt P35353); assay: (§1) Displacement of [125I]oCRF from rat CRF1 after 2 hrs by Betaplate scintillation counter
# T1 sequence (P35353 whole entry): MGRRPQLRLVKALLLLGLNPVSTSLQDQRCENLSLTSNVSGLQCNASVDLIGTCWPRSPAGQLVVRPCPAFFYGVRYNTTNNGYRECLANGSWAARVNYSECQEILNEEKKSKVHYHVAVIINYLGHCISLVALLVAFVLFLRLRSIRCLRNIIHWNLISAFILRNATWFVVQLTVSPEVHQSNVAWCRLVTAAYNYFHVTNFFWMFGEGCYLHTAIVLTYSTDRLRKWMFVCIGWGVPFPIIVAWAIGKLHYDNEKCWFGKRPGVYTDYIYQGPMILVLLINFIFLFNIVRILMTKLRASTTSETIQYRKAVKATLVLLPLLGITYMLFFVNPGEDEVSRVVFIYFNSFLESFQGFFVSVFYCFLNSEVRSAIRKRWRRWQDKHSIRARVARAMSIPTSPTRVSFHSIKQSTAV
# Rattus norvegicus [2] = assay: Ex vivo displacement of [125I]oCRF from CRF1 receptor in Sprague-Dawley rat pituitary at 3.2 mg/kg, po after 2 hrs by Betaplate scintillation counter; assay type: functional
# Outline: (§2)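 Male Sprague–Dawley rats (200–300 g) dosed orally 3.2 mg/kg; killed usually 1 h later, brain and pituitary frozen. Tissue at 25 mg wet wt/mL in PIPES pH 7.0 buffer with MgCl2, EGTA, bacitracin, aprotinin, incubated with 40 pM 125I-oCRF 2 h at room temperature; nonspecific with 1 µM rat/human CRF. Pellets centrifuged, rinsed, filtered, scintillation counted.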
# Rattus norvegicus [3] = assay: Ex vivo displacement of [125I]oCRF from CRF1 receptor in Sprague-Dawley rat brain cortex at 3.2 mg/kg, po after 2 hrs by Betaplate scintillation counter; assay type: functional; outline: as §2
# [4] = target: T2, Corticotropin-releasing factor receptor 1 (Rattus norvegicus) (UniProt P35353); assay: as §1
# T2 sequence (whole entry): T1 sequence (P35353 whole entry)
# [5] = Cmax in fed Beagle dog at 5.0 mg/kg, po; assay type: ADME, organism-based, Canis lupus familiaris; set-up: dose 5 mg/kg, route oral; conditions: in vivo
# Outline: (§3)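 Beagles fed one can of wet dog food 1 h before gavage of drug suspended in 0.1% methyl cellulose pH 2. Serum from jugular venipuncture at 0.25–24 h postdose, GC-MS analysis (LLOQ 1.0 ng/mL). Bioavailability = dose-normalized oral AUC(0–∞) over i.v. AUC(0–∞).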
# [6] = Oral bioavailability in fasted Beagle dog at 5.0 mg/kg; assay type: ADME, organism-based, Canis lupus familiaris; conditions: in vivo
# Outline: (§4)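 Fasted beagles (fasted ~21 h, food ~3.5 h postdose) gavaged with drug suspended in 0.1% methyl cellulose pH 2. Jugular serum taken 0.25–24 h, GC-MS quantitation (LLOQ 1.0 ng/mL). Cmax and Tmax from observed profiles; F = (dose i.v.·AUC p.o.)/(dose p.o.·AUC i.v.), AUC by linear trapezoid with log-linear extrapolation.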
# [7] = Clearance in Beagle dog at 1.0 mg/kg, iv; assay type: ADME, organism-based, Canis lupus familiaris; set-up: dose 1 mg/kg, route intravenous; conditions: in vivo
# Outline: (§5)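 Four beagles (2 male, 2 female, 8–15 kg), 1.0 mg/kg into cephalic vein; fasted ~21 h predose, fed ~3.5 h postdose. Serum sampled from jugular at 0.083–24 h, assayed by GC-MS (LLOQ 1.0 ng/mL). Noncompartmental: linear trapezoid AUC/AUMC, kel from log-linear terminal slope, t1/2 = 0.693/kel, CL = dose/AUC, VDss = CL·AUMC/AUC, VDγ = CL/kel.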
# [8] = Oral bioavailability in fed Beagle dog at 5.0 mg/kg; assay type: ADME, organism-based, Canis lupus familiaris; conditions: in vivo; outline: as §3
# [9] = Cmax in fasted Beagle dog at 5.0 mg/kg, po; assay type: ADME, organism-based, Canis lupus familiaris; set-up: dose 5 mg/kg, route oral; conditions: in vivo; outline: as §4
# [10] = Volume of distribution at terminal elimination phase in Beagle dog at 1.0 mg/kg, iv; assay type: ADME, organism-based, Canis lupus familiaris; set-up: dose 1 mg/kg, route intravenous; conditions: in vivo; outline: as §5
# [11] = Volume of distribution at steady state in Beagle dog at 1.0 mg/kg, iv; assay type: ADME, organism-based, Canis lupus familiaris; set-up: dose 1 mg/kg, route intravenous; conditions: in vivo, read-out: Vdss; outline: as §5
# [12] = Tmax in fasted Beagle dog at 5.0 mg/kg, po; assay type: ADME, organism-based, Canis lupus familiaris; set-up: dose 5 mg/kg, route oral; conditions: in vivo; outline: as §4
# [13] = Tmax in fed Beagle dog at 5.0 mg/kg, po; assay type: ADME, organism-based, Canis lupus familiaris; set-up: dose 5 mg/kg, route oral; conditions: in vivo; outline: as §3
# [14] = Half life at terminal elimination phase in Beagle dog at 1.0 mg/kg, iv; assay type: ADME, organism-based, Canis lupus familiaris; set-up: dose 1 mg/kg, route intravenous; conditions: in vivo; outline: as §5
# [15] = Solubility at pH 2; assay type: physicochemical; conditions: buffer
# [16] = Dissociation constant, pKa of the compound; assay type: physicochemical
# [17] = Solubility at pH 7; assay type: physicochemical; conditions: buffer
# [18] = Fraction unbound ligand in human serum; assay type: ADME, cell-free
compound,measurement,setting,value
CCC(CC)Nc1cc(C)nc(Oc2c(C)cc(Br)cc2C)c1C,IC50,[1],5.6 nM
same,inhibition in vivo at 3.2 mg/kg,Rattus norvegicus [2],81%
same,inhibition in vivo at 3.2 mg/kg,Rattus norvegicus [3],86%
CCC(CC)Oc1cc(C)nc(Nc2c(C)cc(C)cc2C)c1C(=O)O,Activity,[4],inactive
CCC(CC)Oc1cc(C)nc(Oc2c(C)cc(C)cc2C)c1C,Cmax,[5],1740 ng/mL
same,bioavailability,[6],3.6%
same,clearance,[7],4.1 mL/min/kg
same,bioavailability,[8],37%
same,Cmax,[9],187 ng/mL
same,Vd,[10],3.1 L/kg
same,Vd,[11],1.1 L/kg
same,IC50,[1],6.8 nM
same,Tmax,[12],1.5 h
same,Tmax,[13],1.9 h
same,half-life,[14],8.3 h
same,inhibition in vivo at 3.2 mg/kg,Rattus norvegicus [2],72%
same,inhibition in vivo at 3.2 mg/kg,Rattus norvegicus [3],75%
CCC(CC)Oc1cc(C)nc(Oc2c(C)cc(C)cc2C)c1C.CS(=O)(=O)O,solubility,[15],3 µg/mL
same,pKa,[16],3.6
same,solubility,[17],0.2 µg/mL
CC[C@@H](CO)Nc1cc(C)nc(Oc2c(C)cc(Cl)cc2C)c1C(=O)NC,IC50,[1],31 nM
same,fraction unbound,[18],0.045
same,inhibition in vivo at 3.2 mg/kg,Rattus norvegicus [2],63%
same,inhibition in vivo at 3.2 mg/kg,Rattus norvegicus [3],86%
